From ChEMBL document CHEMBL4316598, “Synthesis, antiproliferative and apoptosis induction potential activities of novel bis(indolyl)hydrazide-hydrazone derivatives” (Bioorg Med Chem, 2019)
Values after ≈ are worked out from the molar mass of the structure shown. Active and inactive are the calls of the source. The rule behind the calls is not given here.

What was measured:
HeLa [1] = assay: Cytotoxicity against human HeLa cells assessed as reduction in cell viability after 4 hrs by MTT assay; assay type: functional, cell-based
Outline: (§1)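 MTT: 10,000–20,000 cells/well attached for 16 h, then washed twice with serum-free RPMI. Treated with 1–200 µM for 4 h, 3 parallel runs per concentration. MTT added for 2 h; medium partly removed and isopropanol added. A590 read. Viability = (A treated − A doxorubicin)/(A medium − A doxorubicin)×100. Mean of three experiments, triplicate wells each.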

MDA-MB-231 = assay: Cytotoxicity against human MDA-MB-231 cells assessed as reduction in cell viability after 4 hrs by MTT assay; assay type: functional, cell-based; settings: MDA-MB-231, 4 h; outline: as §1
A549 = assay: Cytotoxicity against human A549 cells assessed as reduction in cell viability after 4 hrs by MTT assay; assay type: functional, cell-based; outline: as §1
HEK293 = assay: Cytotoxicity against HEK293 cells assessed as reduction in cell viability after 4 hrs by MTT assay; assay type: cell-based, Homo sapiens; outline: as §1
MCF7 [2] = assay: Cytotoxicity against human MCF7 cells assessed as reduction in cell viability after 4 hrs by MTT assay; assay type: functional, cell-based; outline: as §1
DU-145 = assay: Antiproliferative activity against human DU145 cells by MTS assay; assay type: functional, cell-based
MCF7 [3] = assay: Induction of caspase-dependent apoptosis in human MCF7 cells assessed as activation of caspase-3 at 3 uM after 24 hrs by Western blot analysis; assay type: functional, cell-based
Outline: (§2)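 Cleaved caspase-3 immunoblot. Cells were exposed at 1, 3 and 5 µM for 24 h at 37 °C, with paclitaxel 3 µM as positive control. Lysis was in ice-cold Triton X-100 buffer, and protein was measured by BCA. Lysates were separated by electrophoresis, transferred to nitrocellulose and blocked in milk. Primary antibody was applied overnight at 4 °C and secondary for 1 h at 28 °C. Detection was by enhanced chemiluminescence.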

HeLa [4] = assay: Induction of caspase-dependent apoptosis in human HeLa cells assessed as activation of caspase-3 at 3 uM after 24 hrs by Western blot analysis; assay type: functional, cell-based; outline: as §2
Detroit 562 = assay: Cytotoxicity against human Detroit 562 cells assessed as reduction in cell viability after 4 hrs by MTT assay; assay type: functional, cell-based; settings: Detroit 562, 4 h
[5] = Cytotoxicity against human SW680 cells assessed as reduction in cell viability after 4 hrs by MTT assay; assay type: functional, cell-based
SCC-25 = assay: Cytotoxicity against human SCC25 cells assessed as reduction in cell viability after 4 hrs by MTT assay; assay type: functional, cell-based; settings: SCC-25, 4 h
FaDu = assay: Cytotoxicity against human FADU cells assessed as reduction in cell viability after 4 hrs by MTT assay; assay type: functional, cell-based
[6] = Homo sapiens, HeLa, 4 h, read-out: IC50
[7] = Homo sapiens, A549, 4 h, read-out: IC50
[8] = Homo sapiens, MCF7, 4 h, read-out: IC50

SMILES	IC50 (HeLa [1]; hela)	IC50 (MDA-MB-231) [µM]	IC50 (HEK293; hek293)	IC50 (MCF7 [2]; mcf7)	IC50 (HeLa [1]; [6]) [µM]	IC50 (A549; [7]) [µM]	IC50 (MCF7 [2]; [8]) [µM]	other results
Cn1cc(C(=O)N/N=C\c2c[nH]c3ccccc23)c2cc(Br)ccc21	Not Active	14.2	Non-Toxic	Not Active				IC50 (A549; a549): Not Active
O=C(N/C=C/c1c[nH]c2ccccc12)C(=O)c1c[nH]c2ccccc12								IC50 (DU-145): 7.6 µg/mL (≈ 23.1 µM)
CC(=O)O[C@H]1C(=O)[C@@]2(C)[C@H]([C@H](OC(=O)c3ccccc3)[C@]3(O)C[C@H](OC(=O)[C@H](O)[C@@H](NC(=O)c4ccccc4)c4ccccc4)C(C)=C1C3(C)C)[C@]1(OC(C)=O)CO[C@@H]1C[C@@H]2O								Activity (MCF7 [3]): Active; Activity (HeLa [4]): Active
COc1ccc2[nH]cc(/C=N\NC(=O)c3cn(C)c4ccc(Br)cc34)c2c1		22.7	Non-Toxic	Not Active	14.2	12.8		
Cn1cc(/C=N\NC(=O)c2cn(C)c3ccccc23)c2ccccc21	Not Active	18.9	Non-Toxic			19	31.3	
COc1cccc2c1C(=O)c1c(O)c3c(c(O)c1C2=O)C[C@@](O)(C(=O)CO)C[C@@H]3O[C@H]1C[C@H](N)[C@H](O)[C@H](C)O1 [DOXORUBICIN]		3.1			0.36 to 1.09	0.89 to 2.11	0.23 to 0.98	IC50 (Detroit 562): 1.26 µM; IC50 [5]: 1.2 µM; IC50 (SCC-25): 2.24 µM; IC50 (FaDu): 0.68 µM; IC50 (HEK293; Homo sapiens, HEK293, 4 h, read-out: IC50): > 200 µM
